Assays:
[1] = tested on: peripheral blood immune cells; experiment: Pharmacodynamics: fold change in peripheral blood; assay type: in vivo, human
Method in brief: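 Complete blood counts, including absolute monocyte count, were taken as safety labs before treatment, mid-C1, before C2–C9, then every other cycle and at end of therapy. Patients took the oral agent once daily on a continuous 28-day cycle, dosed by BSA at 400, 600 or 800 mg/m2.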

[2] = tested on: serum cytokines (IL-10, IL-12p70, IL-6, MCP-1, M-CSF); experiment: Pharmacodynamics: serum cytokine analysis, fold change from Day 1; assay type: in vivo, human

## FC(F)(F)c1ccc(CNc2ccc(Cc3c[nH]c4ncc(Cl)cc34)cn2)cn1 [Pexidartinib]
[1]; 6–8 Days from C1, N=9
  Absolute Immature Granulocyte, Med. Fold Change (95% CI) from Day 1: 0.50 (0.10, 1.00)
  Immature granulocytes, Med. Fold Change (95% CI) from Day 1: 0.50 (0.08, 0.67)
[1]; 6–8 Days from C1, N=10
  Absolute Eosinophil Count, Med. Fold Change (95% CI) from Day 1: 0.76 (0.50, 1.07)
  Eosinophils %, Med. Fold Change (95% CI) from Day 1: 0.78 (0.55, 1.04)
[1]; 6–8 Days from C1, N=12
  Absolute Basophil Count, Med. Fold Change (95% CI) from Day 1: 0.92 (0.50, 1.00)
  Basophils %, Med. Fold Change (95% CI) from Day 1: 0.95 (0.50, 1.13)
[1]; 6–8 Days from C1, N=13
  Absolute Lymphocyte Count, Med. Fold Change (95% CI) from Day 1: 0.97 (0.68, 1.20)
  Absolute Monocyte Count, Med. Fold Change (95% CI) from Day 1: 0.58 (0.35, 0.81)
  Absolute Neutrophil Count, Med. Fold Change (95% CI) from Day 1: 0.90 (0.77, 1.26)
  Hemoglobin (Hgb), Med. Fold Change (95% CI) from Day 1: 1.03 (0.97, 1.08)
  Lymphocytes %, Med. Fold Change (95% CI) from Day 1: 0.96 (0.81, 1.29)
  Monocytes %, Med. Fold Change (95% CI) from Day 1: 0.60 (0.40, 0.87)
  Neutrophils % + bands, Med. Fold Change (95% CI) from Day 1: 1.08 (0.96, 1.13)
  Platelet Count, Med. Fold Change (95% CI) from Day 1: 1.10 (0.84, 1.17)
  White blood cell (WBC), Med. Fold Change (95% CI) from Day 1: 0.89 (0.78, 1.07)
[1]; 14–16 Days from C1, N=9
  Absolute Immature Granulocyte, Med. Fold Change (95% CI) from Day 1: 0.50 (0.19, 1.00)
  Immature granulocytes, Med. Fold Change (95% CI) from Day 1: 0.46 (0.30, 0.67)
[1]; 14–16 Days from C1, N=11
  Absolute Basophil Count, Med. Fold Change (95% CI) from Day 1: 0.67 (0.50, 1.00)
  Absolute Eosinophil Count, Med. Fold Change (95% CI) from Day 1: 1.00 (0.81, 1.27)
  Basophils %, Med. Fold Change (95% CI) from Day 1: 0.83 (0.50, 1.13)
  Eosinophils %, Med. Fold Change (95% CI) from Day 1: 0.97 (0.92, 1.53)
[1]; 14–16 Days from C1, N=13
  Absolute Lymphocyte Count, Med. Fold Change (95% CI) from Day 1: 0.88 (0.73, 1.03)
  Absolute Monocyte Count, Med. Fold Change (95% CI) from Day 1: 0.56 (0.40, 0.89)
  Absolute Neutrophil Count, Med. Fold Change (95% CI) from Day 1: 0.96 (0.64, 1.15)
  Hemoglobin (Hgb), Med. Fold Change (95% CI) from Day 1: 0.97 (0.91, 1.00)
  Lymphocytes %, Med. Fold Change (95% CI) from Day 1: 0.92 (0.87, 1.25)
  Monocytes %, Med. Fold Change (95% CI) from Day 1: 0.67 (0.52, 0.89)
  Neutrophils % + bands, Med. Fold Change (95% CI) from Day 1: 1.08 (0.96, 1.13)
  Platelet Count, Med. Fold Change (95% CI) from Day 1: 0.97 (0.83, 1.13)
  White blood cell (WBC), Med. Fold Change (95% CI) from Day 1: 0.85 (0.65, 1.06)
[1]; 27–29 Days from C1, N=6
  Absolute Immature Granulocyte, Med. Fold Change (95% CI) from Day 1: 0.20 (0.00, 2.50)
  Immature granulocytes, Med. Fold Change (95% CI) from Day 1: 0.24 (0.00, 2.00)
[1]; 27–29 Days from C1, N=8
  Absolute Eosinophil Count, Med. Fold Change (95% CI) from Day 1: 0.63 (0.31, 5.37)
  Eosinophils %, Med. Fold Change (95% CI) from Day 1: 0.76 (0.48, 4.19)
[1]; 27–29 Days from C1, N=9
  Absolute Basophil Count, Med. Fold Change (95% CI) from Day 1: 0.33 (0.00, 0.67)
  Basophils %, Med. Fold Change (95% CI) from Day 1: 0.22 (0.00, 0.83)
[1]; 27–29 Days from C1, N=10
  Absolute Lymphocyte Count, Med. Fold Change (95% CI) from Day 1: 0.86 (0.60, 1.21)
  Absolute Monocyte Count, Med. Fold Change (95% CI) from Day 1: 0.64 (0.26, 0.88)
  Absolute Neutrophil Count, Med. Fold Change (95% CI) from Day 1: 0.70 (0.46, 1.66)
  Hemoglobin (Hgb), Med. Fold Change (95% CI) from Day 1: 1.03 (0.95, 1.13)
  Lymphocytes %, Med. Fold Change (95% CI) from Day 1: 1.28 (0.47, 1.95)
  Monocytes %, Med. Fold Change (95% CI) from Day 1: 0.84 (0.26, 1.06)
  Neutrophils % + bands, Med. Fold Change (95% CI) from Day 1: 0.97 (0.78, 1.30)
  Platelet Count, Med. Fold Change (95% CI) from Day 1: 0.94 (0.79, 1.18)
  White blood cell (WBC), Med. Fold Change (95% CI) from Day 1: 0.81 (0.58, 1.28)
[2]; 14–15 Days from C1, N=12
  IL-6 serum, Med. Fold Change (95% CI) from Day 1: 0.91 (0.78, 1.34)
  IL-10 serum, Med. Fold Change (95% CI) from Day 1: 1.25 (1.11, 1.44)
  IL-12p70 serum, Med. Fold Change (95% CI) from Day 1: 0.92 (0.80, 1.25)
  M-CSF serum, Med. Fold Change (95% CI) from Day 1: 3.70 (2.31, 5.24)
  MCP-1 serum, Med. Fold Change (95% CI) from Day 1: 1.28 (1.01, 1.56)
[2]; 27–29 Days from C1, N=8
  IL-6 serum, Med. Fold Change (95% CI) from Day 1: 0.98 (0.64, 2.39)
  IL-10 serum, Med. Fold Change (95% CI) from Day 1: 1.22 (0.81, 1.30)
  IL-12p70 serum, Med. Fold Change (95% CI) from Day 1: 0.86 (0.66, 1.05)
  M-CSF serum, Med. Fold Change (95% CI) from Day 1: 4.52 (2.40, 13.3)
  MCP-1 serum, Med. Fold Change (95% CI) from Day 1: 1.27 (1.11, 1.54)
[2]; 400, 600, 800 mg/m^2 DLs
  Target inhibition (CSF1 levels elevated, AMC levels decreased): seen at all DLs
